Experimental data taken from PMC3372611 (Biochemical Pharmacology, 2012).
Residue numbers refer to the chain shown, from its start. Where “and” joins values, the source holds several entries; their conditions need not be identical. Equal entries are not always repeated.

Tests used:
PMAT I89M mutant [1] = target: T1, PMAT I89M mutant (Homo sapiens, UniProt Q7RTT9, I89M); assay: Inhibition of [3H]MPP+ uptake in I89M-transfected MDCK cells; format: cell-based
T1 sequence (Q7RTT9 1-530 I89M): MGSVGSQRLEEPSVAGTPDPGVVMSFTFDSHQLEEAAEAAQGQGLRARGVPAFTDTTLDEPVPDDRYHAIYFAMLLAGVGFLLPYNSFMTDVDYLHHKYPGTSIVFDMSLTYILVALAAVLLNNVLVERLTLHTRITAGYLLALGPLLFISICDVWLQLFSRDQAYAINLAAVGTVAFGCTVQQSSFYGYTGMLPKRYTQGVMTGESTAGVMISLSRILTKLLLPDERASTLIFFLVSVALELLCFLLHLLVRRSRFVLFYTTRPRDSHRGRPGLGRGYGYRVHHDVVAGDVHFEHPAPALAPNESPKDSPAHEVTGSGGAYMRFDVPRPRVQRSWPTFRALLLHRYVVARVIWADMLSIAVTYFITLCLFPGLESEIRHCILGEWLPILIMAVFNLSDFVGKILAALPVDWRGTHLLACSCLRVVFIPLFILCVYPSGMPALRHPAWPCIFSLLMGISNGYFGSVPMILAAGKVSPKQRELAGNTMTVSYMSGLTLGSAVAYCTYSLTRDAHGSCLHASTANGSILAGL
Procedure, shortened: (§1)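 Stably transfected MDCK cells (YFP-tagged WT or I89M human PMAT) at confluence were exposed 1 min at 37°C in KRH buffer (pH 7.4) to [3H]MPP+ (1 μM) with or without test compound at various concentrations. Cells were washed in ice-cold KRH, counted by scintillation, and normalized to protein. IC50 came from fitting total uptake to a Hill-type equation with residual baseline. Wells in triplicate; three independent experiments on different passages; mean ± S.D.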

PMAT I89M mutant [2] = target: T1, PMAT I89M mutant; assay: Concentration-dependent [3H]MPP+ uptake; format: cell-based; details: MPP+ as substrate
Procedure, shortened: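 MDCK cells stably expressing YFP-tagged WT or I89M human PMAT (G418-selected, FACS-sorted) were grown 2–3 days to ~90–100% confluence. Cells were preincubated 15 min in KRH buffer (pH 7.4) at 37°C, then given various [3H]MPP+ concentrations for 1 min at 37°C. Uptake was read by scintillation and normalized to protein. Vector-cell uptake was subtracted, and Km and Vmax came from Michaelis-Menten nonlinear least-squares fits. Wells in triplicate; n=3 passages.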

ENT1 = details: mammalian ENT1 proteins; cited from earlier work
ENT2 = ENT2 transporters; cited from earlier work
WT PMAT = target: T2, WT PMAT (Homo sapiens, UniProt Q7RTT9); assay: Inhibition of [3H]MPP+ uptake in WT PMAT-transfected MDCK cells; format: cell-based
T2 sequence (Q7RTT9 1-530): T1 sequence (Q7RTT9 1-530 I89M) with M89I
Procedure, shortened: as §1

With OCCN(CCO)c1nc(N2CCCCC2)c2nc(N(CCO)CCO)nc(N3CCCCC3)c2n1 [Dipyridamole, dipyridamole] as the molecule, how does the IC50 (PMAT I89M mutant [1]) read?
Its IC50 is 4.6 ± 1.8 µM.

And the “Change in inhibition, I89M vs WT PMAT (in words)” value (PMAT I89M mutant [1]; inhibition of MPP+ uptake)?
Its value is “no significant changes”.

Which “Decrease in maximal transport velocity (Vmax), I89M vs WT PMAT” value (PMAT I89M mutant [2]) does the source give for C[n+]1ccc(-c2ccccc2)cc1 [MPP^+, 1-methyl-4-phenylpyridinium] here?
The value was 2.7 fold and ~ 2.7 fold.

And the “Decrease in transport efficiency (Vmax/Km), I89M vs WT PMAT” value (PMAT I89M mutant [2])?
Its value is 3.7 fold.

For O=[N+]([O-])c1ccc(CSc2ncnc3c2ncn3[C@@H]2O[C@H](CO)[C@@H](O)[C@H]2O)cc1 [NBMPR, nitrobenzylmercaptopurine riboside], which “Change in inhibition, I89M vs WT PMAT (in words)” value (PMAT I89M mutant [1]; inhibition of MPP+ uptake) is on record?
The value was “no significant changes”.

What about the Kd (ENT1) of the same molecule?
Its Kd is 0.001 to 0.01 µM.

What about the “Concentration at which the transporter becomes sensitive” value (ENT2) of the same molecule?
The value was over 10 µM.

Which IC50 (WT PMAT) does the source give for COc1cc(C(=O)OCCCN2CCCN(CCCOC(=O)c3cc(OC)c(OC)c(OC)c3)CC2)cc(OC)c1OC [Dilazep, dilazep] here?
The IC50 was 16.6 ± 2.1 µM.

What about the IC50 (PMAT I89M mutant [1]) of the same molecule?
Its IC50 is 6.6 ± 0.5 µM.

What about the “Increase in transporter sensitivity to inhibition, I89M vs WT PMAT” value (PMAT I89M mutant [1]; inhibition of MPP+ uptake) of the same molecule?
Its value is 2.5 fold and ~ 2.5 fold.
